A selection: hits, their analogues and other compounds. The true share with any hit is near 3.8%.
KCNQ1 inh: blocks the human KCNQ1 potassium channel | B-score at 10 µM | CHO-K1 KCNQ1, FluxOR thallium flux fluorescence; hits give high values | 310,000 tested, 1.3% active;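 active means compounds whose thallium flux B-score, printed positive for inhibition, exceeds three library SD while starting fluorescence stays within three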;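 further: channel opened by potassium depolarization with thallium stimulus after 20 min compound exposure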
KCNQ1 act: human KCNQ1 channel potentiation or activation; 310,000 tested, 0.35% active; P51787; CHO-K1 KCNQ1, thallium flux FluxOR fluorescence; hits give high values; AID 2648; B-score at 10 µM;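 active means fluorescence ratio B-score, a plate-corrected score, at least three library SD, with initial intensity B-score within 5 SD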
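assay system = KCNQ1-transfected CHO-K1 cells | medium = assay buffer with matched DMSO | probe or stimulus = depolarizing K+/Tl+ stimulus, K2SO4 and Tl2SO4 each 12.5 mM in 5x stock | dosing = single dose | incubation = dye 90 min, compound 20 min, room temperature | detection = kinetic FluxOR fluorescence, 10 s baseline plus 110 s post-stimulus | evaluation = ratio B score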
KCNK9 block: human KCNK9 channel inhibition | AID 488922 | HEK293 KCNK9, FluxOR thallium flux fluorescence; hits give low values | 310,000 tested, 1.2% active | B-score at 10 µM;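 active means ratio B-score over 3 SD below the library mean, with starting fluorescence within 5 SD of its mean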;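 further: negative B-score means less thallium flux so channel inhibition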
KCNK3 inh: human KCNK3 channel inhibition, primary screen | O14649 | CHO-KCNK3 thallium flux, FluxOR fluorescence; hits give low values | AID 602410 | 340,000 tested, 0.84% active | B-score at 10 µM;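 active means B-score under library mean minus 4 SD, starting fluorescence ratio at most library mean plus 5 SD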;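 further: more negative B-score means stronger inhibition of thallium flux through KCNK3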
Kir21 inh: Kir2.1 (mouse) channel inhibition; 310,000 tested, 0.85% active; B-score at 10 µM; P35561; HEK293-Kir2.1, FluxOR thallium flux fluorescence; hits give low values;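 active means fluorescence ratio B-score at or below minus 3 SD of library scores, with starting-brightness B-score within 2 SD, cut at about -4.2 in these data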;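 further: channel flux triggered by added potassium and thallium sulfate stimulus; B-score of peak minus minimum fluorescence over baseline after thallium stimulus; more negative B-score means stronger Kir2.1 block with less thallium influx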
hERG rescue: hERG (human) protection from proarrhythmic block; Q12809; CHO-hERG, FluxOR thallium flux, dofetilide IC70 present; activation (rescue from dofetilide block), less the hit threshold, % at 10 µM; 310,000 tested, 0.51% active;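 active means activation above the mean of controls blocked by dofetilide plus 5 SD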;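 further: thallium influx through hERG after potassium depolarization seen as dye fluorescence rise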
Target sequence (Q12809 whole entry, looked up): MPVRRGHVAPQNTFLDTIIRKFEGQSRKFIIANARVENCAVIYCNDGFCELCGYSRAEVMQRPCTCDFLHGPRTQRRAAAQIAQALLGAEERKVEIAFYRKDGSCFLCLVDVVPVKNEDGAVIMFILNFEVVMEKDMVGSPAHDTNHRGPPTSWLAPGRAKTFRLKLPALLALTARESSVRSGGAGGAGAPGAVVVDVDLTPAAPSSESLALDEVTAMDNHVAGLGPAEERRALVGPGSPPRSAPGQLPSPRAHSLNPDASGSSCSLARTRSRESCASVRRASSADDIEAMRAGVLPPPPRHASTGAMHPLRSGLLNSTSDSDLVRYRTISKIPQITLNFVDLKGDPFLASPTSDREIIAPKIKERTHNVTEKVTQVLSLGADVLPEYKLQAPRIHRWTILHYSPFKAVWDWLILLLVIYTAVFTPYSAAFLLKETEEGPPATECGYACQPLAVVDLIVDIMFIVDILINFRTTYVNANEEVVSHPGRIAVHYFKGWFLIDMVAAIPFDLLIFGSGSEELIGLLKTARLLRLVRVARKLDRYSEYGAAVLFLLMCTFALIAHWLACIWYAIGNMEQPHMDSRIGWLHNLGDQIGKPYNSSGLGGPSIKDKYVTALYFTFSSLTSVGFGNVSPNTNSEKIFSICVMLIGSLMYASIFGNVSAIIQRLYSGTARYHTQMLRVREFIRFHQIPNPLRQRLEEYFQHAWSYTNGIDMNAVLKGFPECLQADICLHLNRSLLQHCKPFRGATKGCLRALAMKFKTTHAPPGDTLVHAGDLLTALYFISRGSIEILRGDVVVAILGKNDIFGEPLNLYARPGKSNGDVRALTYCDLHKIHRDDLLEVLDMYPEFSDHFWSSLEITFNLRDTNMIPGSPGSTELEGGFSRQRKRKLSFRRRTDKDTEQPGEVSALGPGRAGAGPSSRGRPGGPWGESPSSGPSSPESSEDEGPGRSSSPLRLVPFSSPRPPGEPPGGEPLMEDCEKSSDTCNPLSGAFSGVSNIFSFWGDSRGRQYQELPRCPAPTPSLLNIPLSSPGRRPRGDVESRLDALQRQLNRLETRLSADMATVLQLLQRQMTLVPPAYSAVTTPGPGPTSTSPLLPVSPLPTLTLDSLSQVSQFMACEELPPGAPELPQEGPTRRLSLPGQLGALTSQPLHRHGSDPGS
KCNK9 block conf: confirmation of human KCNK9 potassium channel inhibitors | shares compounds with KCNK9 block | HEK293 KCNK9 cells, FluxOR thallium flux fluorescence | inhibition, % at 10 µM | 4,900 tested, 43% active;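 active means thallium signal inhibited by more than 5 SD of the compound-free buffer control wells, on both duplicate plates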;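 further: 0% = assay buffer control wells without compound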
Kir2-1 spec: mouse Kir2.1 off-target activity of KCNK9 modulators | 4,900 tested, 4% active | shares compounds with KCNK9 block | Kir2.1 cells, FluxOR thallium flux fluorescence | inhibition, % at 10 µM;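 active means thallium signal drop more than 5 SD beyond the mean of the no-compound control wells, seen in both duplicate plates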;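 further: signal is fluorescence rise after thallium addition divided by baseline fluorescence; plate controls were assay buffer only for no effect and full block by chlorpromazine control for full effect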
KCNK9 uninduced: second check of KCNK9 modulator effects in non-induced HEK293 cells; shares compounds with KCNK9 block; FluxOR thallium flux; inhibition, % at 10 µM; 4,900 tested, 40% active; AID 492997;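 active means thallium signal drop beyond 5 SD of the untreated control mean, on both duplicate plates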;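 further: plate controls were buffer only IC0 wells for no effect and SID17386958 at its maximal inhibitory level for full effect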
KCNK3 inh conf: confirmation of human KCNK3 two-pore domain potassium channel inhibitors; CHO-KCNK3 thallium flux, FluxOR fluorescence; 0% buffer, 100% carvedilol maximal block; ratio percent of control, % at 10 µM; 2,400 tested, 99% active; shares compounds with KCNK3 inh;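 active means ratio percent of control, averaged over triplicates, above buffer control mean plus 5 SD, cut at about 64% in these data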;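 further: ratio is the fluorescence rise from min to max over baseline after thallium stimulus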
KCNK3 uninduced: activity in cells without induced KCNK3 expression; thallium flux ratio (lower = more inhibition) at 10 µM; AID 651747; shares compounds with KCNK3 inh; 2,400 tested, 40% active; non-induced KCNK3 parental cells, FluxOR thallium flux; hits give low values;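 active means thallium flux ratio, averaged over three wells, more than 5 SD below the buffer control mean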;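 further: host cells are CHO cells without KCNK3 induction; ratio is peak minus trough fluorescence over baseline then normalized to buffer controls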
An asterisk follows results filed as active; i = inactive; x = no result shown; ! = not confirmed by another sample.

SMILES	KCNQ1 inh	KCNQ1 act	KCNK9 block	KCNK3 inh	Kir21 inh	hERG rescue	KCNK9 block conf	Kir2-1 spec	KCNK9 uninduced	KCNK3 inh conf	KCNK3 uninduced
CCCCCCNC(=O)CC(c1ccccc1)c1cc(Br)ccc1O (configuration not stated)	i	i	-11*	-9.84*	0.67	-10.1	51.0%*	i	31.5%*	118.7*	0.148*
O=S(=O)(c1cc(Cl)ccc1Cl)N1CCN(Cc2ccc3c(c2)OCO3)CC1	i	i	i	-9.71*	0.27	-8.7	i	i	26.5%*	112.7*	0.159*
Nc1sc(-c2ccccc2)cc1C(=O)N/N=C/c1ccc(Cl)cc1	i	i	-14*	i	-0.7	-8.8	52.0%*	i	38.5%*	122.7*	i
Cc1ccc(O)c(C(=O)c2cnc3c(c2)COc2ccccc2-3)c1	i	i	-14.5*	i	-0.4	-9.9	41.0%*	i	27.5%*	96.3*	i
O=C(c1ccc(COc2ccccc2Cl)o1)N1CCN(Cc2ccc3c(c2)OCO3)CC1	i	i	-11.7*	-10.5*!	-0.63	-11.8	47.0%*	i	25.0%*	123.3*	i
Cc1ccc(CN2CCCN(Cc3cc(C)ccc3C)S2(=O)=O)cc1	i	i	-15.5*	-9.75*	-2.09	-7.7	62.5%*	i	37.0%*	0.0	i
O=C(Cc1ccccc1)c1ccc(O)cc1O	x	x	x	i	x	x	x	x	x	x	x
CC/C(=N/N=C(/CC)c1ccc(O)cc1)c1ccc(O)cc1	i	i	-15.2*	-9.62*	-1.75	-3.6	55.5%*	i	30.5%*	92.0*	i
COC(=O)[C@H](CCSC)NC(=O)N1CCN(c2cccc(C(F)(F)F)c2)CC1	i	i	-8.77*	i	-1.67	-8.3	57.5%*	i	i	84.3*	i
Cc1cc(CN(C)C)c(O)c(C2(C)CCCCC2)c1	i	i	i	i	-1.96	-6.1	x	x	x	x	x
CCn1cc(Br)c(C(=O)Nc2ccc(F)c(Cl)c2)n1	i	i	-12*	-11.3*	-1.11	-15.9	46.5%*	i	29.5%*	103.7*	i
Cc1cc(C(=O)CSc2nc3ccc(Cl)cc3[nH]2)c(C)n1Cc1ccco1	i	i	i	-9.7*	0.27	-2.0	i	i	i	93.7*	i
COc1cc(NS(=O)(=O)c2ccc(NC(=O)NC3CCCCC3)cc2)nc(OC)n1	i	i	i	i	-0.81	-10.2	x	x	x	x	x
CC(C)N(Cc1nc(-c2ccc(Cl)cc2)no1)C(=O)C(c1ccccc1)c1ccccc1	i	i	-10.5*	-9.92*	0.01	-11.6	55.0%*	i	40.0%*	129.3*	0.133*
CCOC(=O)c1cc(-c2ccccc2)sc1NC(=O)CSc1nnnn1C	i	i	-9.62*	-10.6*	-0.93	-6.7	54.0%*	i	32.0%*	104.3*	i
CCC(C(=O)O/N=C(\N)c1cccc(C)c1)c1ccccc1 (configuration not stated)	i	i	-9.31*	-14.6*	-0.41	-13.2	34.5%*	i	23.5%*	127.0*	0.151*
COc1ccc(CCN(Cc2nc3ccccc3c(=O)[nH]2)C(=O)c2ccco2)cc1	i	i	i	i	-0.06	-7.0	x	x	x	x	x
CN(C)C(=O)CN1c2cccc3cccc(c23)S1(=O)=O	i	i	i	i	-1.21	-3.9	x	x	x	x	x
COc1ccc(C(C)=O)cc1COC(=O)c1cc2ccccc2cc1O	i	i	-14.9*	-13*	2.24	-9.3	31.5%*	i	29.0%*	109.3*	i
CC(C)c1ccccc1NC(=O)c1cccc(NC(=O)c2ccccc2)c1	i	i	-10.1*	-10.5*	-2.13	-5.5	40.5%*	i	i	105.7*	i
COC(=O)N/N=C/c1cc(Br)ccc1O	i	i	i	i	-0.16	-2.8	x	x	x	x	x
CCOCCCNCC(O)c1ccccc1 (configuration not stated)	i	i	i	i	-0.79	-4.7	x	x	x	x	x
O=C(CNCc1ccccc1Cl)Nc1cc(S(=O)(=O)N2CCOCC2)ccc1Cl	x	x	x	i	x	x	x	x	x	x	x
CC(C)CN(CC(C)C)C1=N/C(=C\c2ccco2)C(=O)N1c1ccccc1	i	i	-9.85*	-9.23*	1.4	-6.7	56.0%*	i	46.5%*	125.3*	i
CC(C1CC1)N(Cc1ccccc1)C(=S)Nc1cccc(C(F)(F)F)c1 (configuration not stated)	i	i	-13*	-9.15*	-0.62	-5.6	56.5%*	i	39.0%*	124.7*	i
SMILES	KCNQ1 inh	KCNQ1 act	KCNK9 block	KCNK3 inh	Kir21 inh	hERG rescue	KCNK9 block conf	Kir2-1 spec	KCNK9 uninduced	KCNK3 inh conf	KCNK3 uninduced
O=C(NCC1CCCO1)C(c1ccncc1)N(Cc1ccc(F)cc1)C(=O)CN1C(=O)c2ccccc2S1(=O)=O (configuration not stated)	i	i	i	i	-0.09	-16.3	x	x	x	x	x
Cc1cccc(C(C)C)c1-n1nnnc1-c1ccccc1	i	i	-12.3*	-10.2*	0.15	-11.8	53.0%*	i	40.0%*	117.3*	i
CCC(Cc1ccccc1)NC(=O)CCn1cccc1 (configuration not stated)	i	i	i	i	-0.52	-11.8	x	x	x	x	x
O=C1NC(=O)C(=Cc2ccccc2[N+](=O)[O-])S1	x	x	x	i	x	x	x	x	x	x	x
CCCCOC1(c2ccccc2)OC(=O)c2ccccc21 (configuration not stated)	i	i	-15.7*	i	-0.17	-8.6	54.5%*	i	51.5%*	100.7*	i
O=C(C/C=N/OCc1ccc(Cl)cc1Cl)c1ccc(Cl)cc1	i	i	-14.9*	-8.99*	0.44	-8.8	43.0%*	i	43.0%*	93.0*	0.15*
Oc1cc2c(cc1C(c1ccc(Cl)c(Cl)c1)N1CCCC1)OCO2 (configuration not stated)	i	i	-8.7*	-12.4*	0.73	-19.2	i	i	41.0%*	136.3*	0.15*
COc1ccc(NC(=O)Cn2ncn3nc(-c4ccc(OC)cc4)cc3c2=O)cc1	i	i	i	i	2.91	-6.9	x	x	x	x	x
O=Cc1cn(CC(=O)NCC2CCCO2)c2ccccc12 (configuration not stated)	i	i	i	i	0.85	-4.8	x	x	x	x	x

Bioassay records deposited in PubChem by Johns Hopkins Ion Channel Center.
